≈ marks a conversion by molar mass, not a printed value.
How the values were obtained:
Format in all cases: functional
Shigella flexneri [1] = test: Antibacterial activity against Shigella flexneri ATCC 15391 after 24 hrs by two-fold serial dilution method relative to ofloxacin
Shigella flexneri [2] = test: Antibacterial activity against Shigella flexneri ATCC 15391 after 24 hrs by two-fold serial dilution method; details: ATCC 15391, 24 h
In short: (§1)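 Two-fold serial broth dilution in sterile nutrient broth at 500, 250, 125, 62.5, 31.25, 15.63, 7.82 and 3.91 µg/ml, with dimethylformamide ≤2.5%. Organisms were pre-grown 24 h in broth, and 0.1 ml inoculum was added per 5 ml tube. Tubes were incubated at 37°C, 24 h for bacteria and 48 h for fungi. MIC was taken as the lowest concentration giving no turbidity.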

Candida albicans [3] = test: Antifungal activity against Candida albicans ATCC 2091 assessed as diameter of inhibition zone at 1 mg/ml after 48 hrs by cup diffusion method (reference value: 22 mm); details: ATCC 2091, 48 h, read-out: DIZ
Shigella flexneri [4] = test: Antibacterial activity against Shigella flexneri ATCC 15391 assessed as diameter of inhibition zone at 1 mg/ml after 24 hrs by cup diffusion method (reference value: 17 mm); details: ATCC 15391, 24 h, read-out: DIZ
Staphylococcus aureus [5] = test: Antibacterial activity against Staphylococcus aureus ATCC 6538P assessed as diameter of inhibition zone at 1 mg/ml after 24 hrs by cup diffusion method (reference value: 15 mm); details: read-out: DIZ
Pseudomonas aeruginosa [6] = test: Antibacterial activity against Pseudomonas aeruginosa ATCC 9027 assessed as diameter of inhibition zone at 1 mg/ml after 24 hrs by cup diffusion method (reference value: 16 mm); details: ATCC 9027, 24 h, read-out: DIZ
NCI/ADR-RES = test: Cytotoxicity against human NCI/ADR-RES cells assessed as growth inhibition at 10 uM; details: read-out: GI
In short: (§2)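 Single-dose screen on human tumour cell lines. Growth of treated cells is expressed as percent of untreated growth, plotted as a mean graph, and reported as percent growth inhibition.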

HCC 2998 = test: Cytotoxicity against human HCC2998 cells assessed as growth inhibition at 10 uM; details: read-out: GI
NCI-H23 = test: Cytotoxicity against human NCI-H23 cells assessed as growth inhibition at 10 uM; details: read-out: GI; in short: as §2
Candida albicans [7] = test: Antifungal activity against Candida albicans ATCC 2091 after 48 hrs by two-fold serial dilution method; details: ATCC 2091, 48 h; in short: as §1
Candida albicans [8] = test: Antifungal activity against Candida albicans ATCC 2091 after 48 hrs by two-fold serial dilution method relative to clotrimazole
Pseudomonas aeruginosa [9] = test: Antibacterial activity against Pseudomonas aeruginosa ATCC 9027 after 24 hrs by two-fold serial dilution method; details: ATCC 9027, 24 h; in short: as §1
Staphylococcus aureus [10] = test: Antibacterial activity against Staphylococcus aureus ATCC 6538P after 24 hrs by two-fold serial dilution method; in short: as §1
M14 = test: Cytotoxicity against human M14 cells assessed as growth inhibition at 10 uM; details: read-out: GI
T47D = test: Cytotoxicity against human T47D cells assessed as growth inhibition at 10 uM; details: read-out: GI; in short: as §2
MDA-MB-435 = test: Cytotoxicity against human MDA-MB-435 cells assessed as growth inhibition at 10 uM; details: read-out: GI; in short: as §2
BT-549 = test: Cytotoxicity against human BT549 cells assessed as growth inhibition at 10 uM; details: read-out: GI
Hs-578T = test: Cytotoxicity against human Hs578T cells assessed as growth inhibition at 10 uM; details: read-out: GI
PC-3 = test: Cytotoxicity against human PC3 cells assessed as growth inhibition at 10 uM; details: read-out: GI; in short: as §2
MCF7 = test: Cytotoxicity against human MCF7 cells assessed as growth inhibition at 10 uM; details: read-out: GI; in short: as §2
TK-10 = test: Cytotoxicity against human TK10 cells assessed as growth inhibition at 10 uM; details: read-out: GI
In short: (§3)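 Single-dose screen in a sixty-cell human tumour line panel; percent growth of treated cells relative to untreated was read and reported as percentage growth inhibition, shown as a mean graph. Compounds meeting the threshold inhibition criteria went on to five-dose testing.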

UO-31 = test: Cytotoxicity against human UO31 cells assessed as growth inhibition at 10 uM; details: read-out: GI; in short: as §3
SN12C = test: Cytotoxicity against human SN12C cells assessed as growth inhibition at 10 uM; details: read-out: GI; in short: as §2
CAKI-1 = test: Cytotoxicity against human Caki1 cells assessed as growth inhibition at 10 uM; details: read-out: GI
A498 = test: Cytotoxicity against human A498 cells assessed as growth inhibition at 10 uM; details: read-out: GI
ACHN = test: Cytotoxicity against human ACHN cells assessed as growth inhibition at 10 uM; details: read-out: GI
786-0 = test: Cytotoxicity against human 786-0 cells assessed as growth inhibition at 10 uM; details: read-out: GI
SK-OV-3 = test: Cytotoxicity against human SKOV3 cells assessed as growth inhibition at 10 uM; details: read-out: GI; in short: as §2
OVCAR-8 = test: Cytotoxicity against human OVCAR8 cells assessed as growth inhibition at 10 uM; details: read-out: GI; in short: as §2
OVCAR-3 = test: Cytotoxicity against human OVCAR3 cells assessed as growth inhibition at 10 uM; details: read-out: GI; in short: as §2
IGROV-1 = test: Cytotoxicity against human IGROV1 cells assessed as growth inhibition at 10 uM; details: read-out: GI
UACC-62 = test: Cytotoxicity against human UACC62 cells assessed as growth inhibition at 10 uM; details: read-out: GI; in short: as §3
UACC-257 = test: Cytotoxicity against human UACC257 cells assessed as growth inhibition at 10 uM; details: read-out: GI; in short: as §3
SK-MEL-28 = test: Cytotoxicity against human SK-MEL-28 cells assessed as growth inhibition at 10 uM; details: read-out: GI; in short: as §2
SK-MEL-2 = test: Cytotoxicity against human SK-MEL-2 cells assessed as growth inhibition at 10 uM; details: read-out: GI; in short: as §2
Malme-3M = test: Cytotoxicity against human MALME-3M cells assessed as growth inhibition at 10 uM; details: read-out: GI
SNB-75 = test: Cytotoxicity against human SNB75 cells assessed as growth inhibition at 10 uM; details: read-out: GI; in short: as §2
SF-539 = test: Cytotoxicity against human SF539 cells assessed as growth inhibition at 10 uM; details: read-out: GI; in short: as §2
SF-295 = test: Cytotoxicity against human SF295 cells assessed as growth inhibition at 10 uM; details: read-out: GI; in short: as §2
HCT-116 = test: Cytotoxicity against human HCT116 cells assessed as growth inhibition at 10 uM; details: read-out: GI
NCI-H460 = test: Cytotoxicity against human NCI-H460 cells assessed as growth inhibition at 10 uM; details: read-out: GI; in short: as §2
NCI-H322M = test: Cytotoxicity against human NCI-H322M cells assessed as growth inhibition at 10 uM; details: read-out: GI; in short: as §2
HOP-92 = test: Cytotoxicity against human HOP92 cells assessed as growth inhibition at 10 uM; details: read-out: GI
HOP-62 = test: Cytotoxicity against human HOP62 cells assessed as growth inhibition at 10 uM; details: read-out: GI

Compound: Cn1c(NN)nc(-c2ccco2)c(C#N)c1=O
- Activity (Shigella flexneri [1]): 60%
- MIC (Shigella flexneri [2]): 125 µg/mL (≈ 541 µM)
- zone of inhibition at 1000 µg/mL (Candida albicans [3]): 22 mm
- zone of inhibition at 1000 µg/mL (Shigella flexneri [4]): 20 mm
- zone of inhibition at 1000 µg/mL (Staphylococcus aureus [5]): 15 mm
- zone of inhibition at 1000 µg/mL (Pseudomonas aeruginosa [6]): 16 mm
- inhibition of growth at 10 µM (NCI/ADR-RES): 55.9%
- inhibition of growth at 10 µM (HCC 2998): 84.4%
- inhibition of growth at 10 µM (NCI-H23): 54.7%

Compound: N#Cc1c(-c2ccccc2)nc(SCC(=O)Nc2ccc(Cl)cc2)[nH]c1=O
- MIC (Candida albicans [7]): 125 µg/mL (≈ 315 µM)
- Activity (Candida albicans [8]): 75%
- MIC (Pseudomonas aeruginosa [9]): 125 µg/mL (≈ 315 µM)
- MIC (Staphylococcus aureus [10]): 3.91 µg/mL (≈ 9.85 µM)
- zone of inhibition at 1000 µg/mL (Candida albicans [3]): 30 mm
- zone of inhibition at 1000 µg/mL (Shigella flexneri [4]): 17 mm
- zone of inhibition at 1000 µg/mL (Staphylococcus aureus [5]): 20 mm
- zone of inhibition at 1000 µg/mL (Pseudomonas aeruginosa [6]): 22 mm
- inhibition of growth at 10 µM (M14): 45%
- inhibition of growth at 10 µM (HCC 2998): 84.4%

Compound: N#Cc1c(-c2ccccc2)nc(SCC(O)CN2CCOCC2)nc1N1CCOCC1 (stereo not drawn)
- MIC (Candida albicans [7]): 125 µg/mL (≈ 283 µM)
- Activity (Candida albicans [8]): 60%
- zone of inhibition at 1000 µg/mL (Candida albicans [3]): 24 mm
- zone of inhibition at 1000 µg/mL (Shigella flexneri [4]): 18 mm
- zone of inhibition at 1000 µg/mL (Staphylococcus aureus [5]): 15 mm
- zone of inhibition at 1000 µg/mL (Pseudomonas aeruginosa [6]): 16 mm
- inhibition of growth at 10 µM (T47D): 74%
- inhibition of growth at 10 µM (MDA-MB-435): 47%
- inhibition of growth at 10 µM (BT-549): 70.5%
- inhibition of growth at 10 µM (Hs-578T): 93.8%
- inhibition of growth at 10 µM (PC-3): 43.5%
- inhibition of growth at 10 µM (MCF7): 95%
- inhibition of growth at 10 µM (TK-10): 59.2%
- inhibition of growth at 10 µM (UO-31): 58.3%
- inhibition of growth at 10 µM (SN12C): 42.2%
- inhibition of growth at 10 µM (CAKI-1): 62.6%
- inhibition of growth at 10 µM (A498): 103%
- inhibition of growth at 10 µM (ACHN): 45.6%
- inhibition of growth at 10 µM (786-0): 61.9%
- inhibition of growth at 10 µM (SK-OV-3): 58.9%
- inhibition of growth at 10 µM (OVCAR-8): 66.6%
- inhibition of growth at 10 µM (OVCAR-3): 64.6%
- inhibition of growth at 10 µM (IGROV-1): 130%
- inhibition of growth at 10 µM (UACC-62): 57.1%
- inhibition of growth at 10 µM (UACC-257): 82.9%
- inhibition of growth at 10 µM (SK-MEL-28): 40.1%
- inhibition of growth at 10 µM (SK-MEL-2): 92.7%
- inhibition of growth at 10 µM (M14): 40.1%
- inhibition of growth at 10 µM (Malme-3M): 76.9%
- inhibition of growth at 10 µM (SNB-75): 105%
- inhibition of growth at 10 µM (SF-539): 43.4%
- inhibition of growth at 10 µM (SF-295): 56.4%
- inhibition of growth at 10 µM (HCT-116): 42.5%
- inhibition of growth at 10 µM (NCI-H460): 66%
- inhibition of growth at 10 µM (NCI-H322M): 47.7%
- inhibition of growth at 10 µM (HOP-92): 69.3%
- inhibition of growth at 10 µM (HOP-62): 52%

Compound: Cn1c(N2CCCCC2)nc(-c2ccccc2)c(C#N)c1=O
- MIC (Shigella flexneri [2]): 125 µg/mL (≈ 425 µM)
- zone of inhibition at 1000 µg/mL (Candida albicans [3]): 22 mm
- zone of inhibition at 1000 µg/mL (Shigella flexneri [4]): 24 mm
- zone of inhibition at 1000 µg/mL (Staphylococcus aureus [5]): 15 mm
- zone of inhibition at 1000 µg/mL (Pseudomonas aeruginosa [6]): 17 mm
- inhibition of growth at 10 µM (OVCAR-8): 42.4%
- inhibition of growth at 10 µM (UACC-257): 71.9%
- inhibition of growth at 10 µM (SK-MEL-2): 69.8%

Compound: Cn1c(N2CCN(Cc3ccccc3)CC2)nc(-c2ccccc2)c(C#N)c1=O
- MIC (Pseudomonas aeruginosa [9]): 125 µg/mL (≈ 324 µM)
- zone of inhibition at 1000 µg/mL (Candida albicans [3]): 22 mm
- zone of inhibition at 1000 µg/mL (Shigella flexneri [4]): 17 mm
- zone of inhibition at 1000 µg/mL (Staphylococcus aureus [5]): 17 mm
- zone of inhibition at 1000 µg/mL (Pseudomonas aeruginosa [6]): 18 mm
- inhibition of growth at 10 µM (UO-31): 49.1%
- inhibition of growth at 10 µM (OVCAR-8): 54.6%

Compound: N#Cc1c(Cl)nc(SCC2CO2)nc1-c1ccccc1 (stereo not drawn)
- MIC (Shigella flexneri [2]): 125 µg/mL (≈ 411 µM)
- zone of inhibition at 1000 µg/mL (Candida albicans [3]): 22 mm
- zone of inhibition at 1000 µg/mL (Shigella flexneri [4]): 22 mm
- zone of inhibition at 1000 µg/mL (Staphylococcus aureus [5]): 15 mm
- zone of inhibition at 1000 µg/mL (Pseudomonas aeruginosa [6]): 16 mm
- inhibition of growth at 10 µM (OVCAR-8): 48.4%
- inhibition of growth at 10 µM (UACC-257): 60.1%

Source: ChEMBL document CHEMBL2413060, “Synthesis, biological evaluation and molecular docking studies of some pyrimidine derivatives” (2013)
